Bioassay records as filed in PubChem.
The list is not random: actives were taken first. Their share in the collection is about 2.1%.
Statin myotox sup – suppression of simvastatin myotoxicity. hit rate 0.78% among 330,000. C2C12 myotubes + simvastatin, ATP luminescence, 48 h; scaled: DMSO 0, geranylgeraniol control 100. rescue of ATP level, % at 7.49 µM;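 active = mean ATP rescue above about 67%, or every replicate alone reaching that limit, limit read from the data, passing the limit was not always enough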;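 note: myotubes were challenged with 10 µM simvastatin during compound exposure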
XiGFP reactiv – X-chromosome reactivation activator; XiGFP mouse fibroblasts, % GFP-positive cells imaging, 3 d; cells co-treated with 5-aza-dC sensitizer; scaled so ellipticine positive control = 100%; activation, % at 7.58 µM; hit rate 0.055% among 360,000;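 active = mean normalized replicate activation at least 10% and every replicate at or above 10%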;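 note: 0% = median of on-plate neutral control wells and 100% = ellipticine 6 µM median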
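Assay system: SV40-immortalized XiGFP fibroblast cells, line 68-5-11; buffer or medium: DMEM plus 5-aza-dC sensitizer; compound: one concentration, pinned; timing: compounds 3 days, fix/stain 15 min at room temperature; benchmarks: positive control ellipticine, 6 µM final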
Cneo AK release – causes C. neoformans cell lysis. lysis activity, % at 15 µM. hit rate 0.2% among 360,000. adenylate kinase release luminescence, 4 h; normalised: neutral wells 0, clomiphene wells 100;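 active = mean lysis activity across replicates of at least 80%, whatever share of replicates individually reach that level; inactive = mean lysis activity below 80%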
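Material: C. neoformans cells; Schedule: 4 h static compound exposure, 37 °C, read 1 h post-reagent; Measured by: adenylate kinase release luminescence; Read-out: signal increase indicating cell lysis; Controls: Clomiphene as positive lysis control.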
DENV2 CPE rescue – protects cells from dengue virus 2 cytopathic effect | DENV2-infected cells, cytopathic effect rescue, plate reader | hit rate 1.7% among 350,000 | CPE inhibition, % at 9.99 µM; in the data active = CPE inhibition above about 20%, passing the limit was not always enough; tested in BHK-21 cells;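 note: 0% = median of neutral control wells and 100% = median of positive control wells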
Numbers without * were called inactive; ? = inconclusive; nt = no result given.

SMILES	Statin myotox sup	XiGFP reactiv	Cneo AK release	DENV2 CPE rescue
C[C@@H]1CN([C@@H](C)CO)C(=O)c2cccc(NS(=O)(=O)c3ccccc3)c2O[C@@H]1CN(C)C(=O)Nc1cccc2ccccc12	29	0	42	nt
C[C@@H]1CN([C@@H](C)CO)C(=O)Cc2cc(N(C)C)ccc2O[C@@H]1CN(C)Cc1ccc(C(=O)O)cc1	-18	0	-4	33*
CN1CCN(C(=O)C[C@@H]2C=C[C@@H](NC(=O)c3ccc4c(c3)OCO4)[C@@H](CO)O2)CC1	2	0	1	-3
C[C@@H](NC(=O)C[C@@H]1CC[C@H]2[C@@H](COC[C@H](O)CN2C(=O)Nc2ccccc2)O1)c1ccccc1	18	0	4	113*
COc1ccc(-c2oc3ccc(-c4cc(OC)c(OC)c(OC)c4)cc3c2-c2ccc(OC)nc2)cc1	-4	0	0	80*
C/C=C/c1ccc2c(c1)O[C@H](CN(C)C(=O)CN(C)C)[C@@H](C)CN([C@H](C)CO)S2(=O)=O	-3	-1	-2	7
CO[C@@H]1CN(C)C(=O)c2ccc(NC(C)=O)cc2OC[C@@H](C)N(Cc2cncnc2)C[C@@H]1C	0	0	nt	nt
CSc1ccccc1NC(=O)c1cnc2n(c1=O)CCS2	-12	0	-2	?
Cc1noc(C)c1S(=O)(=O)Nc1ccc2c(c1)CC(=O)N([C@H](C)CO)C[C@H](C)[C@H](CN(C)S(=O)(=O)c1cccs1)O2	-15	-2	115*	-8
CN1c2ccc(-c3ccccc3F)cc2[C@@H]2[C@@H](CCN2S(=O)(=O)c2ccc(F)cc2)[C@H]1CO	29	0	-1	20
Cc1noc(C)c1NC(=O)Nc1ccc2c(c1)C(=O)N([C@@H](C)CO)C[C@H](C)[C@@H](CN(C)C(=O)CCCN(C)C)OCCCC[C@H](C)O2	nt	-1	nt	-14
O=C(C1=C[C@@H](c2ccc3c(c2)OCO3)C[C@@H](OCc2ccc(CO)cc2)O1)N1CCN(Cc2ccc3c(c2)OCO3)CC1	nt	nt	1	-1
Cc1ccc(S(=O)(=O)N[C@H]2CC[C@H](CCNC(=O)C3CCCC3)O[C@H]2CO)cc1	0	0	-1	27*
N#CC(=C(O)COC(=O)c1ccc2c(c1)OCCO2)c1nc2ccccc2[nH]1	nt	0	nt	-3
C[C@H](CO)N1C[C@H](C)[C@@H](CN(C)S(=O)(=O)c2cccs2)OCCCC[C@H](C)Oc2ccc(NS(=O)(=O)c3ccc(Cl)cc3)cc2C1=O	nt	0	0	13
C=Cc1cnc([N+](=O)[O-])n1C	nt	88*	-1	-5
COCCNC(=O)c1nn(-c2cc(OC)cc(OC)c2)c(=O)c2ccccc12	110*	nt	0	nt
O=C(CSc1nc(=O)n2ccccc2n1)N1N=C(c2cccs2)CC1c1ccc(F)cc1 (stereo not given)	-10	0	-3	60*
C[C@@H]1CCCCO[C@@H](CN(C)C(=O)Nc2cccc3ccccc23)[C@H](C)CN([C@H](C)CO)C(=O)c2cc(NS(=O)(=O)c3ccccc3)ccc2O1	nt	0	-2	10
O=C(Cc1cccnc1)N[C@@H]1CC[C@H](CCn2cc(-c3ccccc3F)nn2)O[C@@H]1CO	7	0	-1	45*
Cc1cc2c(N=O)c(NO)ccc2[nH]1	80*	nt	1	nt
CN1[C@@H]2c3ccc(-c4cccnc4)c(=O)n3C[C@@H]2[C@@H](CO)[C@@H]1C(=O)N1CCc2ccccc2C1	23	0	113*	-7
CCOC(=O)c1ccc(NS(=O)(=O)c2ccc(-c3coc(C)n3)cc2)cc1	93*	0	3	0
COc1cc(/C=N/NC(=O)CCC(=O)NC2CCCCC2)ccc1C	nt	0	nt	3
C[C@H](CO)N1C[C@H](C)[C@@H](CN(C)C(=O)NC2CCCCC2)Oc2ccc(NC(=O)C3CC3)cc2CC1=O	-32	-1	54	-7
SMILES	Statin myotox sup	XiGFP reactiv	Cneo AK release	DENV2 CPE rescue
Cn1c(-c2sc3cc(C(F)(F)F)cnc3c2-c2ccccn2)n[nH]c1=S	nt	0	3	-3
CCCCCCC(=O)O	-14	nt	0	58*
COc1cccc(S(=O)(=O)N(C)C[C@@H]2Oc3cc(C4=CCCC4)ccc3S(=O)(=O)N([C@H](C)CO)C[C@H]2C)c1	-161	0	1	55*
CCCC#Cc1ccc2c(c1)O[C@H](CN(C)C(=O)C1CCC1)[C@H](C)CN([C@H](C)CO)S2(=O)=O	-8	0	0	36*
C[C@@H]1CN([C@H](C)CO)C(=O)c2cccc(NC(=O)c3nc4ccccc4s3)c2O[C@@H]1CN(C)C(=O)Nc1cccc2ccccc12	81*	-1	-1	-6
CCC(=O)N1[C@H](CO)[C@@H](c2ccccc2)C12CN(CCC(F)(F)F)C2	nt	0	nt	3
Cc1noc(C)c1S(=O)(=O)Nc1ccc2c(c1)CC(=O)N([C@H](C)CO)C[C@@H](C)[C@H](CN(C)Cc1ccc(C(=O)Nc3ccccc3N)cc1)O2	nt	0	nt	13
Cc1nc(N2CCC3(CC2)OCCO3)c2nnn(Cc3ccccc3F)c2n1	130*	nt	-1	nt
C[C@@H]1CN([C@H](C)CO)C(=O)c2cc(-c3ccc(C#N)cc3)cnc2O[C@@H]1CN(C)C(=O)Nc1ccc(F)cc1	0	-1	83*	5
C[C@H](CO)N1C[C@H](C)[C@@H](CN(C)Cc2ccc(F)cc2)Oc2ncc(-c3ccncc3)cc2C1=O	-5	0	0	7
CCc1n[nH]c2c1/C(=N/O)CCC2	87*	nt	2	nt
CCCNC(=O)Nc1ccc2c(c1)C(=O)N(C)[C@@H]1CC[C@@H](CC(=O)NCc3ccccc3)O[C@H]1CO2	19	0	-3	5
COCC(=O)N1C[C@H](C)[C@H](OC)CN(C)C(=O)c2ccc(NC(=O)NC(C)C)cc2OC[C@@H]1C	-7	0	80*	3
CC(C)C(NC(=O)C1CCCCC1)C(=O)Nc1ccncc1 (stereo not given)	124*	nt	-1	nt
Cc1ccc(S(=O)(=O)N(C)C[C@@H]2Oc3ccc(NC(=O)Cc4cn(C)c5ccccc45)cc3CC(=O)N([C@H](C)CO)C[C@@H]2C)cc1	-26	0	43	1
Clc1c(-c2ccccc2)nc2ccccn12	6	0	-2	13
O=C(C1CCC1)N1CCCCN2[C@@H](CO)[C@H](c3ccc(C#CC4CCCC4)cc3)[C@@H]2C1	nt	nt	1	8
Cc1cccc(-c2ccc([C@@H]3[C@H]4CN(C(=O)c5ccc6c(c5)OCO6)CCCCN4[C@H]3CO)cc2)c1	-14	0	86*	-36
Cc1c(NC(=O)COc2cccc3c2OC(C)(C)C3)c(=O)n(-c2ccccc2)n1C	-6	0	0	6
O=C(C[C@@H]1CC[C@H]2[C@@H](COC[C@H](O)CN2Cc2ccc(Oc3ccccc3)cc2)O1)Nc1nccs1	55	0	88*	-2
C[C@H]1CN([C@@H](C)CO)C(=O)Cc2cc(NC(=O)Nc3ccc4c(c3)OCO4)ccc2O[C@H]1CN(C)Cc1ccccc1	-42	0	-3	46*
CC(C)(C)c1cc(C(F)(F)F)c(C#N)c(=O)[nH]1	120*	nt	0	nt
CCc1ccc(OCC(O)CN2CCN(c3ccccc3)CC2)cc1 (stereo not given)	7	0	-2	83*
